In ChEMBL document CHEMBL5715938, “The protein kinase Cbeta-selective inhibitor, Enzastaurin (LY317615.HCl), suppresses signaling through the AKT pathway, induces apoptosis, and suppresses growth of human colon cancer and glioblastoma xenografts” (Cancer Res, 2005):
Calls of active or inactive are those of the source. No cut-off for these calls is given here.

Legend:
U-87 MG [1] = experiment: Antiproliferative activity against human U-87 MG cells assessed as reduction in cell growth upto 10 uM measured after 6 days by propidium iodide staining based analysis; assay type: functional; conditions: U-87MG ATCC, time 6.0 day
Summary of the method: (§1)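 ATCC-sourced lines grown without antibiotics; 1,000 cells/well in 1% FBS medium, refed ±drug on days 1 and 4 over a 6-day course. On day 7, propidium iodide (10 μg/mL in D-PBS) read after 30 min for nonviable cells, plate frozen at -80°C 2 h, thawed and reread; proliferative index = postfreeze minus prefreeze signal.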

PC-3 = experiment: Antiproliferative activity against human PC-3 cells assessed as reduction in cell growth upto 10 uM measured after 6 days by propidium iodide staining based analysis; assay type: functional; conditions: time 6.0 day; summary of the method: as §1
HCT-116 [2] = experiment: Antiproliferative activity against human HCT-116 cells assessed as reduction in cell growth upto 10 uM measured after 6 days by propidium iodide staining based analysis; assay type: functional; conditions: time 6.0 day; summary of the method: as §1
BT-549 = experiment: Antiproliferative activity against human BT-549 cells assessed as reduction in cell growth upto 10 uM measured after 6 days by propidium iodide staining based analysis; assay type: functional; conditions: time 6.0 day; summary of the method: as §1
HOP-62 = experiment: Antiproliferative activity against human HOP-62 cells assessed as reduction in cell growth upto 10 uM measured after 6 days by propidium iodide staining based analysis; assay type: functional; conditions: time 6.0 day; summary of the method: as §1
NCI-H23 = experiment: Antiproliferative activity against human NCI-H23 cells assessed as reduction in cell growth upto 10 uM measured after 6 days by propidium iodide staining based analysis; assay type: functional; conditions: time 6.0 day; summary of the method: as §1
NCI-H322M = experiment: Antiproliferative activity against human NCI-H322M cells assessed as reduction in cell growth upto 10 uM measured after 6 days by propidium iodide staining based analysis; assay type: functional; conditions: time 6.0 day; summary of the method: as §1
RXF 393 = experiment: Antiproliferative activity against human RXF 393 cells assessed as reduction in cell growth upto 10 uM measured after 6 days by propidium iodide staining based analysis; assay type: functional; conditions: time 6.0 day; summary of the method: as §1
HCT-116 [3] = experiment: Induction of apoptosis in human HCT-116 cells assessed as increase in apoptotic cells in sub-G0-G1 fraction at 0.3 to 4 micromol/L incubated for 72 hrs by TUNEL staining based analysis; assay type: functional, cell-based; conditions: dose 0.3-4 µmol/L
[4] = molecular target: Protein kinase C alpha type (Homo sapiens) (UniProt P17252); experiment: Inhibition of PKCalpha (unknown origin) at 1 micromol/L relative to control; conditions: dose 1.0 µmol/L
Summary of the method: (§2)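 Commercial kinase profiler panel run to the provider's protocol, with the compound tested at 1 µmol/L. Activity is expressed as percent of kinase activity without compound.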

[5] = molecular target: Protein kinase C eta type (Homo sapiens) (UniProt P24723); experiment: Inhibition of PKCeta (unknown origin) at 1 micromol/L relative to control; conditions: dose 1.0 µmol/L; summary of the method: as §2
[6] = molecular target: Protein kinase C iota type (Homo sapiens) (UniProt P41743); experiment: Inhibition of PKCIota (unknown origin) at 1 micromol/L relative to control; conditions: dose 1.0 µmol/L
Summary of the method: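 Commercial kinase profiling panel run by the provider's protocol at a single inhibitor concentration of 1 µmol/L. Activity expressed as percent of kinase activity without inhibitor.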

[7] = molecular target: Inhibitor of nuclear factor kappa-B kinase subunit beta (Homo sapiens) (UniProt O14920); experiment: Inhibition of IKKbeta (unknown origin) at 1 micromol/L relative to control; conditions: dose 1.0 µmol/L
Summary of the method: (§3)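 Upstate Kinase Profiler panel at 1 μmol/L drug, run per provider; data expressed as percent of kinase activity without drug.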

[8] = molecular target: RAC-alpha serine/threonine-protein kinase (Homo sapiens) (UniProt P31749); experiment: Inhibition of PKBalpha (unknown origin) at 1 micromol/L relative to control; conditions: dose 1.0 µmol/L; summary of the method: as §2
[9] = molecular target: Mitogen-activated protein kinase 13 (Homo sapiens) (UniProt O15264); experiment: Inhibition of SAPK4 (unknown origin) at 1 micromol/L relative to control; conditions: dose 1.0 µmol/L; summary of the method: as §2
[10] = molecular target: Fibroblast growth factor receptor 3 (Homo sapiens) (UniProt P22607); experiment: Inhibition of FGFR3 (unknown origin) at 1 micromol/L relative to control; conditions: dose 1.0 µmol/L; summary of the method: as §3
HCT-116 [11] = experiment: Antitumor activity against human HCT-116 cells xenografted in athymic nude mouse assessed as reduction in tumor growth at 75 mg/kg, po administered twice daily measured after 21 days; assay type: functional, organism-based; conditions: time 21.0 day
Summary of the method: (§4)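 Female athymic nude mice, 6–8 weeks, 5 million cells s.c. flank in 1:1 serum-free medium/matrigel; at group mean 100 mm³, 75 mg/kg by gavage twice daily in 10% acacia for 21 days, n = 9/group, vehicle controls; caliper volume A²×B×0.536; two-way repeated measures analysis.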

U-87 MG [12] = experiment: Antitumor activity against human U-87 MG cells xenografted in athymic nude mouse assessed as reduction in tumor growth at 75 mg/kg, po administered twice daily measured after 21 days; assay type: functional, organism-based; conditions: U-87MG ATCC, time 21.0 day; summary of the method: as §4
[13] = Plasma concentration in athymic nude mouse xenografted with human HCT-116 cells at 75 mg/kg, po administered twice daily measured after 30 mins by LC-MS analysis; assay type: ADME, organism-based
Summary of the method: (§5)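 Female athymic nude mice, 6–8 weeks old, received 5 million HCT116 cells s.c. in the flank in 1:1 serum-free medium and matrigel (n = 9 per group). Dosing began at a group mean tumor volume of 100 mm³: 75 mg/kg twice daily by gavage, suspended in 10% acacia in water. Plasma was taken on days 1 and 21 at 0.5–12 h post-dose and measured by LC-MS/MS.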

[14] = Plasma concentration in athymic nude mouse xenografted with human HCT-116 cells at 75 mg/kg, po administered twice daily measured after 1 hr by LC-MS analysis; assay type: ADME, organism-based; summary of the method: as §5
[15] = Drug concentration in athymic nude mouse plasma xenografted with human HCT-116 cells at 75 mg/kg, po administered twice daily measured after 8 to 12 hrs by LC-MS analysis; assay type: ADME, organism-based; conditions: in vivo, time 8-12 hrs
Summary of the method: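 HCT116-bearing nude mice given 75 mg/kg twice daily by gavage; plasma collected on day 1 and day 21 at 0.5, 1, 2, 4, 8 and 12 h after dose; drug quantified by LC-MS/MS.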

HCT-116 [16] = experiment: Antitumor activity against human HCT-116 cells xenografted in athymic nude mouse assessed as reduction in GSK3beta phosphorylation at serine 9 residue at 75 mg/kg, po administered twice daily by Western blotting analysis; assay type: functional, organism-based; conditions: time <= 8.0 hrs, TDE = time-dependent effect
HCT-116 [17] = experiment: Antitumor activity against human HCT-116 cells xenografted in athymic nude mouse assessed as reduction in GSK3beta phosphorylation at serine 9 residue at 75 mg/kg, po administered twice daily measured after 30 mins by ELISA method relative to control; assay type: functional; set-up: scale not given: the % may be the effect or the level left; conditions: 0.5 h
Summary of the method: (§6)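 HCT116-bearing nude mice, 75 mg/kg by gavage; tumors and PBMCs harvested 0.5, 2, 4, 8 h post-dose, n = 5 per time point. PBMCs from five mice pooled via CPT tube. Lysates assayed by pGSK3β Ser9 immunometric ELISA (tumor 400–600 μg, PBMC 50–100 μg protein/well); percent of vehicle control, Dunnett/ANOVA.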

HCT-116 [18] = experiment: Antitumor activity against human HCT-116 cells xenografted in athymic nude mouse assessed as reduction in GSK3beta phosphorylation at serine 9 residue at 75 mg/kg, po administered twice daily measured after 2 hrs by ELISA method relative to control; assay type: functional; set-up: scale not given: the % may be the effect or the level left; summary of the method: as §6

RAC-alpha serine/threonine-protein kinase (Homo sapiens), sequence (P31749 whole entry): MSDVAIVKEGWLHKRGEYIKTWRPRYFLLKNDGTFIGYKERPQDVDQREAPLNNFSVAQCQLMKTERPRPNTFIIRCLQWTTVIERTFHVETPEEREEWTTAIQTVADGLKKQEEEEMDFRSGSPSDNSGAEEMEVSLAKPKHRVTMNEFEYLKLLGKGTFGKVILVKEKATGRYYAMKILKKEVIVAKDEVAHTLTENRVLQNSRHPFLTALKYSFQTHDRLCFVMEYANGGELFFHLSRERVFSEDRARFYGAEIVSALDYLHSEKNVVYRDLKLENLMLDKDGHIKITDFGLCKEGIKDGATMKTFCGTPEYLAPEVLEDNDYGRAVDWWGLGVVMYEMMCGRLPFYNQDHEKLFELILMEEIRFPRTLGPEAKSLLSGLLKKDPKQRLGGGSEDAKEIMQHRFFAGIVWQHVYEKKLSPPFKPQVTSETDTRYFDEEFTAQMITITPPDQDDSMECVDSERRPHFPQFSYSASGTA
Fibroblast growth factor receptor 3 (Homo sapiens), sequence (P22607 23-806 limits assumed): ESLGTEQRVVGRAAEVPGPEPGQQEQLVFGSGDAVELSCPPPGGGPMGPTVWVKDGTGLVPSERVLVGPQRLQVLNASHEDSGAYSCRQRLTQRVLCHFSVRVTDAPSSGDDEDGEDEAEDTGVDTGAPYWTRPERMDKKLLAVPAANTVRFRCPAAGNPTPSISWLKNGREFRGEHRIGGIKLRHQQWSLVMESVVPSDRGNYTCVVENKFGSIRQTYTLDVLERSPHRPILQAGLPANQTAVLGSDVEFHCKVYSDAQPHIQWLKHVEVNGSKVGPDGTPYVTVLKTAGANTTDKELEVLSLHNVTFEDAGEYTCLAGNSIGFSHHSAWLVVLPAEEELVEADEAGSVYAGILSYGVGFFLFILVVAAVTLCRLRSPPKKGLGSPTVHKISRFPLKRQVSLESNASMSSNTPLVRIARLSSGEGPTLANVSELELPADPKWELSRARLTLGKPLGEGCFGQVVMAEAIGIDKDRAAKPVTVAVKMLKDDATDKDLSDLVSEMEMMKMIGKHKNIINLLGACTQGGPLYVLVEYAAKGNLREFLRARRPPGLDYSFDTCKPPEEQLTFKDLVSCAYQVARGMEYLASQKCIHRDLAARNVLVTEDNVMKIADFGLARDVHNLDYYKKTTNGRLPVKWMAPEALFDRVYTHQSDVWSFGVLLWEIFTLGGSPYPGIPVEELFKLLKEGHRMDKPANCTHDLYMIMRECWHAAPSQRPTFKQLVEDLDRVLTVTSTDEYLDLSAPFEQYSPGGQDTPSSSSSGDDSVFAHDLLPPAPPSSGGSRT
Mitogen-activated protein kinase 13 (Homo sapiens), sequence (O15264 whole entry): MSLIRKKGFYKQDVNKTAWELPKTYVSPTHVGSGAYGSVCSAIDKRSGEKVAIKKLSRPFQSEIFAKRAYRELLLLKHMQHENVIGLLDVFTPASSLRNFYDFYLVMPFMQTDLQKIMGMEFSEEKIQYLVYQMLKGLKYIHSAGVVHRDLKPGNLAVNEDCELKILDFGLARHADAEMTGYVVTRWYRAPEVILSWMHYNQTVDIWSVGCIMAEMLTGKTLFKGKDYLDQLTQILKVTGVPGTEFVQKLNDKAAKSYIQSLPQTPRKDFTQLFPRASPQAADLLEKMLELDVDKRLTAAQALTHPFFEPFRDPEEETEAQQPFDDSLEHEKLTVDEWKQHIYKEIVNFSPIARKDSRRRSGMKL
Protein kinase C eta type (Homo sapiens), sequence (P24723 whole entry): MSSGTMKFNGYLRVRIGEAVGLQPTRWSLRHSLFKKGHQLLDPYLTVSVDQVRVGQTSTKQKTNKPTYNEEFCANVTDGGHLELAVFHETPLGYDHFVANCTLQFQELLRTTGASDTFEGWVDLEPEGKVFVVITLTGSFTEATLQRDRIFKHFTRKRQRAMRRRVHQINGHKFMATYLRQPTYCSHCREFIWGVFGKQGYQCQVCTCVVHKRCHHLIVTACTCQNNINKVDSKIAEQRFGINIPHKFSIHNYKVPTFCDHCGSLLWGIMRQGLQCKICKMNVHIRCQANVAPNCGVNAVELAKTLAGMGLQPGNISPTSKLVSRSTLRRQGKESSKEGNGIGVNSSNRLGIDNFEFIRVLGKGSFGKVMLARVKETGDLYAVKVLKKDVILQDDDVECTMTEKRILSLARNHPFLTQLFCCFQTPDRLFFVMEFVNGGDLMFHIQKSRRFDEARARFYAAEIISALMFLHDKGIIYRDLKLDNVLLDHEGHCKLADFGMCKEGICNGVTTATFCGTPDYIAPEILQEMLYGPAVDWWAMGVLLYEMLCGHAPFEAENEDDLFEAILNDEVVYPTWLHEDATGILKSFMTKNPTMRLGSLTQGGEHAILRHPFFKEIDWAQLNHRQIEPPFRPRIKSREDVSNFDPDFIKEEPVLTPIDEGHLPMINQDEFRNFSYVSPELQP
Protein kinase C iota type (Homo sapiens), sequence (P41743 whole entry): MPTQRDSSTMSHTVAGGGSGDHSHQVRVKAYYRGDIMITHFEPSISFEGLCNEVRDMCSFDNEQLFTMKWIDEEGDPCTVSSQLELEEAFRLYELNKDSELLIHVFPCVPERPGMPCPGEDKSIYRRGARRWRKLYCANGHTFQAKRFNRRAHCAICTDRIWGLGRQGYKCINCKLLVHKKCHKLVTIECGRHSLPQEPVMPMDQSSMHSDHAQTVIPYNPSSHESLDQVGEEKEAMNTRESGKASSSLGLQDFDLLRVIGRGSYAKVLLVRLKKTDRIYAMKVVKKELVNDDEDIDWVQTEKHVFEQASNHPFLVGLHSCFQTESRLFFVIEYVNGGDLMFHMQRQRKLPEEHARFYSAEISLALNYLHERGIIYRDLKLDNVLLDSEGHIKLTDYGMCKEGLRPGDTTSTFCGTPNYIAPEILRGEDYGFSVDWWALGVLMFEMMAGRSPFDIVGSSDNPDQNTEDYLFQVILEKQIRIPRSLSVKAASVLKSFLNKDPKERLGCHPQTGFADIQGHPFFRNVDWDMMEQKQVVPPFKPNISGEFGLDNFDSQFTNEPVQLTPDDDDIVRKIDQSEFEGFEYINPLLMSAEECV
Inhibitor of nuclear factor kappa-B kinase subunit beta (Homo sapiens), sequence (O14920 whole entry): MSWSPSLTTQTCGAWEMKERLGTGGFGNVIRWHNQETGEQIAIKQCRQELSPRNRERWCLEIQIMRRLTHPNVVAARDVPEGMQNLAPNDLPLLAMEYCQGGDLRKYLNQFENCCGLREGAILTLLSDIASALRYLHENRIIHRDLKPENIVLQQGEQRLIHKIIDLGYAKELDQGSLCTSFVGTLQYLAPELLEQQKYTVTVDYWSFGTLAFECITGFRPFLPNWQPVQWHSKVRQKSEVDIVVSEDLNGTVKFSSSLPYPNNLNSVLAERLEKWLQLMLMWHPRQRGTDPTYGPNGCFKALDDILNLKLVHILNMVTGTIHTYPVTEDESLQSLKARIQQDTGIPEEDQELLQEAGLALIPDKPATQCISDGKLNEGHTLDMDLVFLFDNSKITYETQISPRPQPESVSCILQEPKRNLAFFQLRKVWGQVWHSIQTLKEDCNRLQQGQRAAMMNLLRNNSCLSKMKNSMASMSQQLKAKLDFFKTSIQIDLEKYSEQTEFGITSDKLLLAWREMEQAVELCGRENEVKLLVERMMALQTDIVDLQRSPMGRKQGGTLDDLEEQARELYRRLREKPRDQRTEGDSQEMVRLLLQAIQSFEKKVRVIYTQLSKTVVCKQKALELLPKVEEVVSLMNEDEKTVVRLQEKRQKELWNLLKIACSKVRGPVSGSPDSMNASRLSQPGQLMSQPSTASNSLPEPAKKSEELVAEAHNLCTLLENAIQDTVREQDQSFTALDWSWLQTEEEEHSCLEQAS

Cl.Cn1cc(C2=C(c3cn(C4CCN(Cc5ccccn5)CC4)c4ccccc34)C(=O)NC2=O)c2ccccc21 [ENZASTAURIN HYDROCHLORIDE]
Activity (U-87 MG [1]): Active | Activity (PC-3): Active | Activity (HCT-116 [2]): Active | Activity (BT-549): inactive | Activity (HOP-62): inactive | Activity (NCI-H23): inactive | Activity (NCI-H322M): inactive | Activity (RXF 393): inactive | Activity (HCT-116 [3]): Active | % control activity [4]: 23% | % control activity [5]: 53% | % control activity [6]: 91% | % control activity [7]: 116% | % control activity [8]: 75% | % control activity [9]: 97% | % control activity [10]: 82% | Activity (HCT-116 [11]): Active | Activity (U-87 MG [12]): Active | concentration at 0.5 h [13]: ~2000 nM | concentration at 1 h [14]: 3000 nM | Drug uptake [15]: Not Active | Activity (HCT-116 [16]): Tde | Activity (HCT-116 [17]): 50% | Activity (HCT-116 [18]): 80%
